Screening data as filed in PubChem BioAssay.
This is a sample that favours compounds with a hit; in the whole collection about 2.6% have one here.
OXTR agonist – agonists of human oxytocin receptor; P30559; CHO-OTR cells, Fluo-8 calcium fluorescence; normalized: DMSO 0%, oxytocin 100%; activation, % at 3 µM; hit rate 0.32% among 320,000;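 active means activation above the mean of all tested compounds plus 3 SD, cutoff set per screening run, cut at about 20% in these data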;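 further: peak over basal fluorescence ratio from a 100 s FLIPR kinetic read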
V1aR counter – activates human V1a receptor in oxytocin agonist counter-screen | P37288 | hit rate 0.25% among 320,000 | activation, % at 3 µM | AID 2797 | CHO-V1R cells, Fluo-8 calcium fluorescence, agonist mode; 0% DMSO, 100% 3 nM vasopressin;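 active means activation above the mean activation of all tested compounds plus 3 SD, per screening run, cut at about 20% in these data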;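 further: signal is peak over basal fluorescence ratio across a 100 second FLIPR read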
Target sequence (P37288 whole entry, looked up): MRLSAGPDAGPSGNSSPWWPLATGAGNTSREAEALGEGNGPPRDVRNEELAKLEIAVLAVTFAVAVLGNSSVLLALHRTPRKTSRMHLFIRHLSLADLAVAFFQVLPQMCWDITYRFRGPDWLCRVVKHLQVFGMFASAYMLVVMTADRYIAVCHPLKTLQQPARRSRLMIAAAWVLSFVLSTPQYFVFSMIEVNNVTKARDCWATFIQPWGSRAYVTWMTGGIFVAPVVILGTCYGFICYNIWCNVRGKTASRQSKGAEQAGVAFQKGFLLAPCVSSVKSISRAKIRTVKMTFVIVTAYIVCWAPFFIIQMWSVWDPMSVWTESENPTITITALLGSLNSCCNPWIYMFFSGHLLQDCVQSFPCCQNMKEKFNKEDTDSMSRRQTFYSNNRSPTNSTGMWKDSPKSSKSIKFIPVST
OXTR potentiate – potentiates the human oxytocin receptor response; CHO-OTR cells, Fluo-8 calcium fluorescence, potentiator mode; 0% = oxytocin EC15, 100% = EC100; P30559; AID 2445; hit rate 0.061% among 320,000; activation, % at 3 µM;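 active means activation above that plate's cutoff, the mean activation of tested compounds plus 3 SD, cut at about 6.6% in these data, passing the limit was not always enough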;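 further: 100% uses oxytocin at 75 nM as the full agonist control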
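Material: CHO-OTR cells, human receptor; compound dosing: single dose, 3.0 µM nominal final compound concentration; schedule: 6 min compound pre-incubation at room temperature, 100 s kinetic read; measured by: kinetic Fluo-8 calcium fluorescence; read-out basis: % activation vs EC15 and EC100 oxytocin; controls: EC15 oxytocin alone as 0%, 75 nM oxytocin as 100%; replicates: singlicate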
OX1R antag-1 – antagonists of human orexin 1 receptor (OX1R). OX1R-expressing cells, FRET antagonist read-out. inhibition, % at 6.6 µM. hit rate 1.8% among 330,000. AID 485270. O43613; in the data active means inhibition mostly above about 38%, no sharp cut-off; inactive means mostly below about 40%;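 further: 0% = agonist challenge alone and 100% = reference antagonist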
CHO parental Ca – counter-screen for OX1R antagonists: effect in parental CHO cells; parental CHO-K1, ATP-induced calcium, Fluo-8 fluorescence; inhibition, % at 5.6 µM; hit rate 0.63% among 330,000;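 active means inhibition above that plate's mean sample inhibition plus 3 SD, cut at about 26% in these data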;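 further: 0% = ATP-challenged DMSO wells and 100% = DMSO wells without ATP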
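Measured by: calcium-sensitive Fluo-8 fluorescence / Test system: CHO parental line / Controls: ATP-challenged DMSO wells low, unchallenged DMSO wells high / Measure: % inhibition / Compound: single nominal dose of 5.6 µM per compound / Replicates: single well per compound, no replicates / Reagent: ATP as calcium-mobilizing challenge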
OX1R antag-2 – blocks the human orexin 1 receptor | O43613 | CHO/OX1R cells, Fluo-8 calcium fluorescence, orexin A | inhibition, % at 5 µM | hit rate 0.43% among 330,000 | AID 434989;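 active means inhibition above its plate's threshold, mean inhibition of all tested compounds on the plate plus 3 SD, cut at about 37% in these data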;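 further: 0% = orexin A challenge wells and 100% = SB-334867-A antagonist wells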
* marks the source's active call; other numbers are inactive results; . = not tested or not shown.

SMILES	OXTR agonist	V1aR counter	OXTR potentiate	OX1R antag-1	CHO parental Ca	OX1R antag-2
O=[N+]([O-])c1ccc(S(=O)(=O)N2CCN(c3ccc(N4CCOCC4)nn3)CC2)cc1	0	0	-5	46*	-7	-9
CC1(c2ccc(OC(F)F)cc2)NC(=O)N(CC(=O)Nc2ccccc2)C1=O (centres undefined)	47*	32*	-16	1	49*	52*
Cc1ccc(C(=O)OCCOc2cccc(Cl)c2)cc1S(=O)(=O)N1CCOCC1	1	3	-3	33	16	8
CC(=O)NC(c1ccco1)c1cc(Cl)c2ccccc2c1O (centres undefined)	-1	0	2	28	-15	11
COc1ccccc1N(CC(=O)NCCSc1ccccn1)S(=O)(=O)c1ccccc1	3	2	-14	51*	-27	-15
c1ccc2c(c1)oc1c(Nc3ccc4c(c3)OCCO4)ncnc12	-2	-2	8	72*	-33	-3
O=C(N/N=C/c1ccc([N+](=O)[O-])o1)c1ccc(O)cc1	-1	1	-4	74*	4	1
Cc1ccc(Cl)cc1N1CCN(C(=O)c2ccc(NS(=O)(=O)c3c(C)noc3C)cc2)CC1	5	7	-20	41	44*	26
CC(C)(C)c1ccc(NC(=O)COC(=O)c2ccc([N+](=O)[O-])s2)cc1	1	1	-5	34	-4	4
O=C(Cn1nc(C(=O)O)c2ccccc2c1=O)Nc1cccc(S(=O)(=O)N2CCOCC2)c1	0	0	0	12	-1	9
CN1CCN(c2ccc(S(=O)(=O)N3CCCCC3)cc2[N+](=O)[O-])CC1	3	2	-6	9	-8	-13
C/C(=N/NC(=O)c1cc2ccccc2cc1O)C1C(=O)c2ccccc2C1=O	0	0	-15	65*	-8	12
Cc1ccc(C(=O)NCC(c2ccco2)N2CCCCC2)s1 (centres undefined)	-1	0	-2	-9	-6	-4
CSc1ccc(S(=O)(=O)NCC(=O)OC(C)C(=O)NCc2ccccc2)cc1[N+](=O)[O-] (centres undefined)	1	0	-7	67*	9	-20
O=C(c1ccc(CSc2nc3ccncc3[nH]2)cc1)N1CCCCCC1	1	1	-2	12	-12	-23
CCN(C(=O)CSc1nnc(C)c(=O)[nH]1)c1cccc2ccccc12	0	2	5	2	-2	-107
O=C(Cc1cccs1)N/N=C\c1ccc([N+](=O)[O-])s1	1	1	-19	47	-12	-14
CC[C@H](C)[C@H](NC(=O)[C@H](Cc1ccc(O)cc1)NC(=O)[C@@H](N)C(C)C)C(=O)N[C@@H](Cc1cnc[nH]1)C(=O)N1CCC[C@H]1C(=O)N[C@@H](Cc1ccccc1)C(=O)O	72*	25*	-25	22	-1	4
CS(=O)(=O)N1CCN(c2ccccc2NC(=O)c2ccc([N+](=O)[O-])o2)CC1	-1	-1	-8	35	-20	-2
COCCn1c(C)cc(/C=C(\C#N)C(=O)OCC(=O)N(C)c2c(N)n(Cc3ccccc3)c(=O)[nH]c2=O)c1C	0	1	-4	23	-24	-23
COc1cccc(-c2nc(CS(=O)(=O)CC(=O)Nc3ccccc3C)c(C)o2)c1	-1	2	-2	17	-23	-10
COc1ccc(-c2cc(C(=O)OC3CCOC3=O)c3ccccc3n2)cc1 (centres undefined)	0	1	-6	53*	-12	9
O=C(N/N=C/c1ccc([N+](=O)[O-])cc1)c1cccc(N2CCCC2=O)c1	1	0	-2	76*	-12	-18
Cc1onc(-c2ccccc2Cl)c1C(=O)N1CCc2ccccc21	-2	-1	2	17	-19	-28
CCSc1nsc(NC(=O)Nc2ccccc2F)n1	6	10	-17	34	20	4
SMILES	OXTR agonist	V1aR counter	OXTR potentiate	OX1R antag-1	CHO parental Ca	OX1R antag-2
O=C(OC1CCCCC1=O)c1ccc(F)c(S(=O)(=O)N2CCOCC2)c1 (centres undefined)	1	0	-6	14	-13	-7
CCOC(=O)c1c(C)[nH]c(C)c1C(=O)COC(=O)c1cc2ccccc2cc1OC	4	1	-5	44	-7	7
CCCCNc1c2c3c(cccc3n(C)c1=O)C(=O)c1ccccc1-2	134*	134*	-8	12	77*	91*
CCC(C)(C(=O)NC1CCCC1)N(C(=O)Cc1cccs1)c1c(C)n(C)n(-c2ccccc2)c1=O (centres undefined)	0	0	-1	24	-9	-1
CC[C@]12c3[nH]c4cc(-c5ccco5)ccc4c3CCN1C(=O)[C@@H](CC(=O)NCCC1=CCCCC1)C[C@@H]2C(=O)N1CCN(C(=O)c2ccco2)CC1	.	.	.	43*	-21	45
CCCn1nnc(NC(=O)c2ccc([N+](=O)[O-])cc2Cl)n1	0	0	-4	63*	-3	-20
CN(C(=O)COC(=O)c1ccc([N+](=O)[O-])cc1Cl)C1CCCCC1	-3	-1	-13	67	-16	-22
CCn1c(=NC(=O)c2ccco2)sc2cccc(F)c21	-2	-1	-1	65*	-17	-4
O=c1[nH]c(=O)c2nnc(N/N=C\c3ccc(O)cc3)nc2[nH]1	0	1	-8	62*	-8	-14
COCCCn1c(=N)c(C(=O)NCc2ccc3c(c2)OCO3)cc2c(=O)n3ccccc3nc21	-1	-1	-2	59*	-12	-18
O=[N+]([O-])c1c(NCCCO)cc(N2CCCCCC2)c2nonc12	2	3	-4	37*	-15	-38
Nc1nccnc1C(=O)OCC(=O)Nc1ccc2[nH]c(=O)[nH]c2c1	-1	-1	-8	24	1	-4
O=S(=O)(c1ccc(N2CCC(c3ccc(Cl)cc3)=N2)cc1)N(CCO)CCO	9	19	-21	7	62*	46*
Cc1cccc(OCC(=O)NNc2c3ccccc3nc3ccccc23)c1	1	3	-12	41*	-8	15
COc1ccc(-n2c(CN3CCC(C(N)=O)CC3)nc3ccc([N+](=O)[O-])cc3c2=O)c(OC)c1	0	0	-15	38	-20	-18
O=C1OC(CN2CCOCC2)CN1N=Cc1ccc([N+](=O)[O-])o1 (centres undefined)	0	0	-4	60*	0	-2
C=CCNC(=O)O/N=C/c1csc([N+](=O)[O-])c1	0	0	3	42*	-12	-4
CCc1cccc(NC(=O)C2CCN(S(=O)(=O)c3ccc4c(c3)CC(C)N4C(C)=O)CC2)c1 (centres undefined)	5	6	-9	16	14	-17
O=C(CN1CCN(CC(=O)Nc2cccc(F)c2)CC1)NCC1(N2CCOCC2)CCCCC1	2	0	-4	2	-22	-32
CCc1nnc(NC(=O)c2ccc3ccccc3n2)s1	-1	0	2	54	-16	-25
